Results: ChEMBL document CHEMBL1124344, “5-Piperazinylalkyl-2(3H)-oxazolones with neuroleptic activity” (J Med Chem, 1989)

Assays:
Assay type in all cases: functional
Mus musculus [1] = assay: Inhibition of spontaneous locomotor activity, after 1 hour of peroral administration in mouse; conditions: po
Procedure, shortened: (§1)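 Mice in groups of five were dosed orally with gum arabic suspensions at 10 mL/kg after an overnight fast, with a vehicle control group. Locomotion was counted for 10 min in a photocell activity cage, in at least two groups per dose. ED50, by probit analysis, is the dose giving 50% inhibition against controls.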

Mus musculus [2] = assay: Inhibition of spontaneous motor activity after 1 hour of peroral administration in mouse; conditions: po; procedure, shortened: as §1
Mus musculus [3] = assay: Effect on skeletal muscle tone, after 1 hour of peroral administration in mouse at a dose of 100 mg/kg; conditions: Muscle tissue, route oral
Procedure, shortened: (§2)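 Male mice were placed for 1 h on a 60° inclined wire screen just after dosing and 4 h later. In a second test, trained mice hung by the forepaws from a horizontal 1.8 mm wire 15 cm up; normal mice touch it with a hind paw within 2 s and stay ≥1 min. ED50 is the dose making 50% fall. Dosing was oral in gum arabic suspension at 10 mL/kg after an overnight fast.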

Mus musculus [4] = assay: Activity of inclined screen in mouse, after 5 hour of peroral administration in mouse at a dose of 60 mg/kg; conditions: route oral
Procedure, shortened: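 Male mice dosed orally (arabic gum suspension, 10 mL/kg, fasted overnight) 1 or 5 h before testing. Placed for 1 h on a wire screen bent at 60° to the horizontal. Ataxic or miorelaxed mice slide off. ED50 is the dose at which 50% of mice fall, by probit analysis. Ten animals per dose, with vehicle controls.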

Mus musculus [5] = assay: Anticonvulsant activity against pentylenetetrazole-induced convulsions, after 5 hour of peroral administration in mouse at a dose of 40 mg/kg; conditions: route oral
Procedure, shortened: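 Male mice dosed orally (arabic gum, 10 mL/kg) 1 or 5 h before challenge with tryptamine 100 mg/kg iv, pentylenetetrazol 110 mg/kg ip, or maximal electroshock. Protection means no bilateral forepaw clonic seizures and head twitches (tryptamine) or no tonic hind-limb extension (others). ED50 protects 50% of mice.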

Rattus norvegicus [6] = assay: Antagonistic activity against apomorphine-induced stereotypy, after 5 hour of peroral administration in rats at a dose of 100 mg/kg; conditions: route oral
Procedure, shortened: (§3)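 Male rats fasted overnight and given oral doses in arabic gum suspension (10 mL/kg) 1 h, or 1 and 5 h, before challenge. Apomorphine 3 mg/kg iv, with stereotypy observed 20 min later. ED50 is the dose inhibiting stereotypy in 50% of rats, per Janssen's method. Parenthetical entries give the maximal dose and percent activity.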

Mus musculus [7] = assay: Anticonvulsant activity against pentylenetetrazole-induced convulsions, after 1 hour of peroral administration in mouse at a dose of 20 mg/kg; conditions: route oral
Procedure, shortened: (§4)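 Compounds were dosed as bases suspended in arabic gum at 10 mL/kg orally, after an overnight fast, with vehicle controls. Protection meant no bilateral forepaw clonic seizures or head twitches (tryptamine), or no tonic hind-limb extension (the other two). ED50 is the dose protecting 50%, by probit analysis.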

Mus musculus [8] = assay: Effect on skeletal muscle tone, after 1 hour of peroral administration in mouse at a dose of 200 mg/kg; conditions: Muscle tissue, route oral; procedure, shortened: as §2
Mus musculus [9] = assay: Effect on skeletal muscle tone, after 5 hour of peroral administration in mouse at a dose of 200 mg/kg; conditions: Muscle tissue, route oral; procedure, shortened: as §2
Mus musculus [10] = assay: Potentiation against pentobarbital-induced sleeping, after 1 hour of peroral administration in mouse at a dose of 100 mg/kg; conditions: route oral
Procedure, shortened: (§5)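 Female mice fasted overnight, dosed orally 1 or 5 h beforehand as arabic gum suspension, 10 mL/kg, with vehicle controls. Subhypnotic pentobarbital 10 mg/kg iv; 3 min later placed on back, effect scored as complete loss of righting reflex for at least 15 s. ED50 = dose producing this in 50% of mice, probit analysis.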

Mus musculus [11] = assay: Potentiation against pentobarbital-induced sleeping, after 5 hour of peroral administration in mouse at a dose of 100 mg/kg; conditions: route oral; procedure, shortened: as §5
Mus musculus [12] = assay: Anticonvulsant activity against pentylenetetrazole-induced convulsions, after 1 hour of peroral administration in mouse at a dose of 100 mg/kg; conditions: route oral; procedure, shortened: as §4
Mus musculus [13] = assay: Anticonvulsant activity against pentylenetetrazole-induced convulsions, after 5 hour of peroral administration in mouse at a dose of 100 mg/kg; conditions: route oral; procedure, shortened: as §4
Mus musculus [14] = assay: Anticonvulsant activity against electroshock-induced convulsions, after 1 hour of peroral administration in mouse at a dose of 100 mg/kg; conditions: route oral; procedure, shortened: as §4
Mus musculus [15] = assay: Anticonvulsant activity against electroshock-induced convulsions, after 5 hour of peroral administration in mouse at a dose of 100 mg/kg; conditions: route oral; procedure, shortened: as §4
Mus musculus [16] = assay: Anticonvulsant activity against tryptamine-induced convulsions, after 5 hour of peroral administration in mouse at a dose of 40 mg/kg; conditions: route oral; procedure, shortened: as §4
Rattus norvegicus [17] = assay: Inhibitory activity against norepinephrine-induced lethality, after 1 hour of peroral administration in rat at a dose of 40 mg/kg; conditions: route oral
Procedure, shortened: (§6)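 Rats (80–90 g) dosed orally (arabic gum, 10 mL/kg) 1 or 5 h before norepinephrine 0.5 mg/kg iv, which kills unprotected rats within 30 min. ED50 is the dose protecting 50% of rats from lethality, by probit analysis.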

Rattus norvegicus [18] = assay: Inhibitory activity against norepinephrine-induced lethality, after 5 hour of peroral administration in rat at a dose of 40 mg/kg; conditions: route oral; procedure, shortened: as §6
Rattus norvegicus [19] = assay: Antagonistic activity against apomorphine-induced stereotypy, after 1 hour of peroral administration in rats at a dose of 100 mg/kg; conditions: route oral; procedure, shortened: as §3
Rattus norvegicus [20] = assay: Antagonistic activity against apomorphine-induced stereotypy in rats, by administering perorally at a dose of 100 mg/kg; conditions: route oral; procedure, shortened: as §3
Rattus norvegicus [21] = assay: Activity to evoke catalepsy, after 1 hour of peroral administration in rats at a dose of 200 mg/kg; conditions: route oral
Procedure, shortened: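 Rats fasted overnight and given oral doses in arabic gum suspension (10 mL/kg), 1 h before screening or 1 and 5 h before profile testing. Forelegs placed on a horizontal bar 7 cm high, three times at 5-min intervals. Immobility of at least 15 s counts as catalepsy. ED50 is the dose giving catalepsy in 50% of rats, by probit analysis. Parenthetical entries give the maximal dose and percent activity.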

Rattus norvegicus [22] = assay: Inhibition against conditioned avoidance response, after 1 hour of peroral administration in rats at a dose of 40 mg/kg; conditions: route oral
Procedure, shortened: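 Male rats were trained in a shuttle box to avoid grid-floor shock by crossing compartments during a warning period. Dosing was oral as a gum arabic suspension at 10 mL/kg after an overnight fast. Percent inhibition was computed against a pretraining test. ED50 is the dose giving 50% inhibition.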

Mus musculus [23] = assay: Anticonvulsant activity against pentylenetetrazole-induced convulsions, after 1 hour of peroral administration in mouse at dose of 100 mg/kg; conditions: route oral; procedure, shortened: as §4
Mus musculus [24] = assay: Anticonvulsant activity against electroshock-induced convulsions, after 1 hour of peroral administration in mouse at dose of 100 mg/kg; conditions: route oral; procedure, shortened: as §4
Mus musculus [25] = assay: Inhibitory activity against tremorine-induced salivation, after 1 hour of peroral administration in mouse at dose of 60 mg/kg; conditions: route oral
Procedure, shortened: (§7)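 Male mice fasted overnight, dosed orally with arabic gum suspension (10 mL/kg) 1 or 5 h before test, vehicle controls included. Tremorine 20 mg/kg ip given 1 h after compounds; central (tremor) and peripheral (salivation) parasympathetic signs recorded. ED50 = dose protecting 50% of animals, by probit analysis.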

Mus musculus [26] = assay: Inhibitory activity against tremorine-induced tremors, after 1 hour of peroral administration in mouse at dose of 60 mg/kg; conditions: route oral; procedure, shortened: as §7
Mus musculus [27] = assay: Inhibitory activity against tremorine-induced tremors, after 5 hour of peroral administration in mouse at dose of 60 mg/kg; conditions: route oral; procedure, shortened: as §7

## CN(C)CCCN1c2ccccc2Sc2ccc(Cl)cc21 [CHLORPROMAZINE]
Mus musculus [1]
  ED50: 2.9 mg/kg

## COc1ccccc1N1CCN(CCCC(=O)c2ccc(F)cc2)CC1 [FLUANISONE]
Mus musculus [2]
  ED50: 7.7 mg/kg
Mus musculus [3]
  inhibition in vivo at 100 mg/kg: 30%
Mus musculus [4]
  inhibition in vivo at 60 mg/kg: 0%
Mus musculus [5]
  inhibition in vivo at 40 mg/kg: 0%
Rattus norvegicus [6]
  inhibition in vivo at 100 mg/kg: 0%

## O=C(CCCN1CCC(O)(c2ccc(Cl)cc2)CC1)c1ccc(F)cc1 [HALOPERIDOL]
Mus musculus [7]
  inhibition in vivo at 20 mg/kg: 0%

## O=c1[nH]c(-c2ccc(F)cc2)c(CCN2CCN(c3cc(Cl)cc(Cl)c3)CC2)o1 [LODIPERONE]
Mus musculus [8]
  inhibition in vivo at 200 mg/kg: 10%
Mus musculus [9]
  inhibition in vivo at 200 mg/kg: 0%
Mus musculus [10]
  inhibition in vivo at 100 mg/kg: 30%
Mus musculus [11]
  inhibition in vivo at 100 mg/kg: 0%
Mus musculus [12]
  inhibition in vivo at 100 mg/kg: 0%
Mus musculus [13]
  inhibition in vivo at 100 mg/kg: 0%
Mus musculus [14]
  inhibition in vivo at 100 mg/kg: 0%
Mus musculus [15]
  inhibition in vivo at 100 mg/kg: 0%
Mus musculus [16]
  inhibition in vivo at 40 mg/kg: 0%
Rattus norvegicus [17]
  inhibition in vivo at 40 mg/kg: 10%
Rattus norvegicus [18]
  inhibition in vivo at 40 mg/kg: 10%
Rattus norvegicus [19]
  inhibition in vivo at 100 mg/kg: 0%
Rattus norvegicus [20]
  inhibition in vivo at 100 mg/kg: 0%
Rattus norvegicus [21]
  inhibition in vivo at 200 mg/kg: 0%
Rattus norvegicus [22]
  inhibition in vivo at 40 mg/kg: 44%

## COc1ccccc1N1CCN(CCc2oc(=O)[nH]c2-c2ccc(F)cc2)CC1 [ZOLOPERONE]
Mus musculus [23]
  inhibition in vivo at 100 mg/kg: 0%
Mus musculus [24]
  inhibition in vivo at 100 mg/kg: 0%
Mus musculus [25]
  inhibition in vivo at 60 mg/kg: 0%
Mus musculus [26]
  inhibition in vivo at 60 mg/kg: 10%
Mus musculus [27]
  inhibition in vivo at 60 mg/kg: 0%
